Results published in ChEMBL document CHEMBL1240366, “Blockade of X4-tropic HIV-1 cellular entry by GSK812397, a potent noncompetitive CXCR4 receptor antagonist” (Antimicrob Agents Chemother, 2010).
Active and inactive are the calls of the source. The rule behind the calls is not given here.

Assays:
[1] = system: Human immunodeficiency virus 1; test: Antiviral activity against HIV1 3B infected in human PBMC assessed as inhibition of viral replication after 7 days by scintillation counting; type: functional, organism-based; details: Human immunodeficiency virus 1, 3B, 168 h
Summary of the method: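 PHA/IL-2-stimulated donor PBMCs at 4 × 10^6 cells/ml in RPMI with 20% FCS and 10% IL-2. Cells were pre-incubated with compound for 1 h, then infected with HIV-1 IIIB pre-mixed with compound for 7 days at 37°C. Supernatant reverse transcriptase was measured with poly(rA)·oligo(dT) and [3H]dTTP for 2 h, captured on DE-81 filters, and counted.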

HEK293 = test: Cytotoxicity against HEK293 cells after 24 hrs by MTS assay; type: cell-based; details: Homo sapiens, HEK293, 24 h
Summary of the method: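 Viability in the cell-cell fusion format (BacMam-transduced HEK-293 cells mixed with HOS cells). Compound was added to the cell mix, and viability was read after 24 h with MTS dye.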

[2] = system: Human immunodeficiency virus 1; test: Antiviral activity against HIV1 3B infected in human HOS cells after 72 hrs by luminescence assay in presence of 45 mg/ml human serum albumin; type: functional, organism-based; details: Human immunodeficiency virus 1, 3B
Summary of the method: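 HOS LTR-luciferase viral assay (1 h compound pre-incubation, virus plus compound, 72 h, 37°C, luminescence) run with human serum albumin (45 mg/ml) with or without α-acid glycoprotein (1 mg/ml). Protein-free IC50 served as baseline for fold shift.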

[3] = system: Human immunodeficiency virus 1; test: Antiviral activity against HIV1 3B infected in human HOS cells after 72 hrs by luminescence assay in presence of 1 mg/ml alpha-acid glycoprotein; type: functional, organism-based; details: Human immunodeficiency virus 1, 3B
[4] = system: Human immunodeficiency virus 1; test: Antiviral activity against HIV1 JRCSF assessed as inhibition of viral replication by cell-based assay; type: functional; details: JRCSF ISOLATE
[5] = target: C-X-C chemokine receptor type 4 (Homo sapiens) (UniProt P61073); test: Agonist activity at human CXCR4 expressed in HEK293 cells assessed as effect intracellular calcium level after 1 hr by FLIPR assay; type: functional, cell-based
[6] = target: C-X-C chemokine receptor type 4 (Homo sapiens) (UniProt P61073); test: Antagonist activity at human CXCR4 expressed in HEK293 cells assessed as inhibition of SDF1-induced increase in intracellular calcium level treated 15 mins before agonist challenge measured after 1 hr by FLIPR assay; type: functional, cell-based
[7] = target: C-X-C chemokine receptor type 4 (Homo sapiens) (UniProt P61073); test: Inhibition of CXCR4-mediated chemotaxis in SDF1-stimulated human U937 cells treated 15 mins before SDF1 challenge measured after 2 hrs by luminescence assay relative to control; type: cell-based; details: U-937
Summary of the method: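 U937 cells (endogenous CXCR4) in RPMI with 2% FCS and 10 mM HEPES, 5 × 10^6 cells/ml, preincubated 15 min with compound, then placed above a 5.0 μm filter. The lower chamber held the same compound concentration plus SDF-1. Migration ran 2 h. Migrated cells were quantified by ATP luminescence. Viability was checked under identical conditions. For mode of action, SDF-1 concentration-response curves were run at increasing compound concentrations.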

Cytochrome P450 2C19 = Cytochrome P450 2C19 (Homo sapiens, UniProt P33261); test: Inhibition of CYP2C19 up to 30 uM; type: ADME
[8] = Volume of distribution at steady state in dog at 1 mg/kg, iv administered as single dose after 24 hrs by liquid chromatography-mass spectroscopy; type: ADME, organism-based, Canis lupus familiaris; set-up: dose 1 mg/kg, route intravenous; details: in vivo, read-out: Vdss
[9] = Clearance in dog at 1 mg/kg, iv administered as single dose after 24 hrs by liquid chromatography-mass spectroscopy; type: ADME, organism-based, Canis lupus familiaris; set-up: dose 1 mg/kg, route intravenous; details: in vivo
Summary of the method: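 Single intravenous dose of 1 mg/kg. Plasma was sampled at serial times over 24 h and measured by LC-MS/MS. Clearance was derived by pharmacokinetic analysis.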

[10] = Half life in mouse at 3 mg/kg, po administered as single dose by liquid chromatography-mass spectroscopy; type: ADME, organism-based; set-up: dose 3 mg/kg, route oral; details: in vivo
[11] = Half life in dog at 3 mg/kg, po administered as single dose by liquid chromatography-mass spectroscopy; type: ADME, organism-based, Canis lupus familiaris; set-up: dose 3 mg/kg, route oral; details: in vivo
Summary of the method: (§1)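 Single oral dose of 3 mg/kg. Plasma was sampled at serial times over 24 h and measured by LC-MS/MS. Half-life was derived by pharmacokinetic analysis.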

[12] = Half life in monkey at 3 mg/kg, po administered as single dose by liquid chromatography-mass spectroscopy; type: ADME, organism-based, Macaca mulatta; set-up: dose 3 mg/kg, route oral; details: rhesus monkey, in vivo; summary of the method: as §1
[13] = Oral bioavailability in rat at 3 mg/kg administered as single dose after 24 hrs by liquid chromatography-mass spectroscopy; type: ADME, organism-based; details: in vivo
[14] = Oral bioavailability in monkey at 3 mg/kg administered as single dose after 24 hrs by liquid chromatography-mass spectroscopy; type: ADME, organism-based, Macaca mulatta; details: rhesus monkey, in vivo
[15] = target: Angiotensin-converting enzyme (Homo sapiens, UniProt P12821); test: Inhibition of ACE
Cavia porcellus = species on record: Cavia porcellus; test: Inhibition of guinea pig ileum ACE at 30 uM; type: tissue-based
Summary of the method: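 Isolated guinea pig ileum preparation; ACE inhibition measured as maximal inhibition at 30 μM.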

[16] = target: Voltage-gated inwardly rectifying potassium channel KCNH2 (Homo sapiens, UniProt Q12809); test: Inhibition of human ERG up to 10 uM
Cytochrome P450 2D6 = Cytochrome P450 2D6 (Homo sapiens, UniProt P10635); test: Inhibition of CYP2D6 up to 30 uM; type: ADME
[17] = system: Human immunodeficiency virus 1; test: Antiviral activity against HIV1 isolate 05-121790 assessed as inhibition of viral replication after 7 days by scintillation counting; type: functional, organism-based; details: Human immunodeficiency virus 1, isolate 05-121790, 168 h
[18] = system: Human immunodeficiency virus 1; test: Antiviral activity against HIV1 isolate 05-121792 assessed as inhibition of viral replication after 7 days by scintillation counting; type: functional, organism-based; details: Human immunodeficiency virus 1, isolate 05-121792, 168 h
[19] = system: Human immunodeficiency virus 1; test: Antiviral activity against HIV1 isolate 05-121771 assessed as inhibition of viral replication after 7 days by scintillation counting; type: functional, organism-based; details: Human immunodeficiency virus 1, isolate 05-121771, 168 h
[20] = system: Human immunodeficiency virus 1; test: Antiviral activity against HIV1 isolate 05-121775 assessed as inhibition of viral replication after 7 days by scintillation counting; type: functional, organism-based; details: Human immunodeficiency virus 1, isolate 05-121775, 168 h
[21] = system: Human immunodeficiency virus 1; test: Antiviral activity against HIV1 isolate 05-121776 assessed as inhibition of viral replication after 7 days by scintillation counting; type: functional, organism-based; details: Human immunodeficiency virus 1, isolate 05-121776, 168 h
[22] = system: Human immunodeficiency virus 1; test: Antiviral activity against HIV1 isolate 05-121777 assessed as inhibition of viral replication after 7 days by scintillation counting; type: functional, organism-based; details: Human immunodeficiency virus 1, isolate 05-121777, 168 h
[23] = system: Human immunodeficiency virus 1; test: Antiviral activity against HIV1 isolate 05-121778 assessed as inhibition of viral replication after 7 days by scintillation counting; type: functional, organism-based; details: Human immunodeficiency virus 1, isolate 05-121778, 168 h
[24] = system: Human immunodeficiency virus 1; test: Antiviral activity against HIV1 isolate 05-121779 assessed as inhibition of viral replication after 7 days by scintillation counting; type: functional, organism-based; details: Human immunodeficiency virus 1, isolate 05-121779, 168 h
[25] = system: Human immunodeficiency virus 1; test: Antiviral activity against HIV1 isolate 05-121781 assessed as inhibition of viral replication after 7 days by scintillation counting; type: functional, organism-based; details: Human immunodeficiency virus 1, isolate 05-121781, 168 h
[26] = system: Human immunodeficiency virus 1; test: Antiviral activity against HIV1 isolate 05-121783 assessed as inhibition of viral replication after 7 days by scintillation counting; type: functional, organism-based; details: Human immunodeficiency virus 1, isolate 05-121783, 168 h
[27] = system: Human immunodeficiency virus 1; test: Antiviral activity against HIV1 isolate 05-121796 assessed as inhibition of viral replication after 7 days by scintillation counting; type: functional, organism-based; details: Human immunodeficiency virus 1, isolate 05-121796, 168 h

Chain of C-X-C chemokine receptor type 4 (Homo sapiens) (P61073 whole entry): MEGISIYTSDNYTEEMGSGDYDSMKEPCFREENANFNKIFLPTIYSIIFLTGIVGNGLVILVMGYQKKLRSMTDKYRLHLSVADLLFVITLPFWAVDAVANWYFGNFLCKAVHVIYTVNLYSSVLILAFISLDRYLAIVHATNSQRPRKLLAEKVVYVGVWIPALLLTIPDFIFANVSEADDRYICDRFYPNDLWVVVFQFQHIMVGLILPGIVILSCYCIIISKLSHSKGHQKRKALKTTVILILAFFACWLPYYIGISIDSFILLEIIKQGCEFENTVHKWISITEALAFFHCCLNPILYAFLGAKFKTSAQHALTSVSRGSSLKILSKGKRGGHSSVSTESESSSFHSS
Chain of Voltage-gated inwardly rectifying potassium channel KCNH2 (Q12809 whole entry): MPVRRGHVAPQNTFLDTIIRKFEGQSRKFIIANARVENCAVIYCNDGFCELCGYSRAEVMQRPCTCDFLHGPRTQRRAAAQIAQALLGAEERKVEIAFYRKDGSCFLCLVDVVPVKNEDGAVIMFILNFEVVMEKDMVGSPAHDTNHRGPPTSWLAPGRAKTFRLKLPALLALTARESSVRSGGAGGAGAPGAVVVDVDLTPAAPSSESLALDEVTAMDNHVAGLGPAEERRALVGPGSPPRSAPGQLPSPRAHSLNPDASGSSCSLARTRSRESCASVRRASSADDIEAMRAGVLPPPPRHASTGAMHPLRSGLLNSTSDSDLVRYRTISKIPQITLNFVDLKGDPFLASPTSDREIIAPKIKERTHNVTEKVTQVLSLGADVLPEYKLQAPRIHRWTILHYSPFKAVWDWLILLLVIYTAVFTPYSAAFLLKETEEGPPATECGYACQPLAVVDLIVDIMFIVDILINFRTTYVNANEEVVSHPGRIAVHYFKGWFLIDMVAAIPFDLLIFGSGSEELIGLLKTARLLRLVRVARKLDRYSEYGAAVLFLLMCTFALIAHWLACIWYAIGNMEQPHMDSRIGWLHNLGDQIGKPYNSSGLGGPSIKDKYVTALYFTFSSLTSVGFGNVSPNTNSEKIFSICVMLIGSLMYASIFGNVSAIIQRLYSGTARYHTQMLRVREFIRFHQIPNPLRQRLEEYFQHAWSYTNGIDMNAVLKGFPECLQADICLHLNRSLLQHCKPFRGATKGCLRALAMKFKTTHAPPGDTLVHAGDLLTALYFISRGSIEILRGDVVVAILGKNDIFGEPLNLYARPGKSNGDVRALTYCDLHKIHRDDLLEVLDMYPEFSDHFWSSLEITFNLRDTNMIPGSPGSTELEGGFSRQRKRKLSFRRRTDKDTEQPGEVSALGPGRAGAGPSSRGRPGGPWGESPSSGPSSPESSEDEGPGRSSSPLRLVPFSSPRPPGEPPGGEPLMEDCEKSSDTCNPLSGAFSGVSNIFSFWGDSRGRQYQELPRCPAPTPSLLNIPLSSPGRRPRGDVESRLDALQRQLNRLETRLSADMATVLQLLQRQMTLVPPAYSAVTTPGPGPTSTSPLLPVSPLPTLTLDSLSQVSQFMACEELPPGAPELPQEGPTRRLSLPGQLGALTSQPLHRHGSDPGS
Chain of Cytochrome P450 2D6 (P10635 whole entry): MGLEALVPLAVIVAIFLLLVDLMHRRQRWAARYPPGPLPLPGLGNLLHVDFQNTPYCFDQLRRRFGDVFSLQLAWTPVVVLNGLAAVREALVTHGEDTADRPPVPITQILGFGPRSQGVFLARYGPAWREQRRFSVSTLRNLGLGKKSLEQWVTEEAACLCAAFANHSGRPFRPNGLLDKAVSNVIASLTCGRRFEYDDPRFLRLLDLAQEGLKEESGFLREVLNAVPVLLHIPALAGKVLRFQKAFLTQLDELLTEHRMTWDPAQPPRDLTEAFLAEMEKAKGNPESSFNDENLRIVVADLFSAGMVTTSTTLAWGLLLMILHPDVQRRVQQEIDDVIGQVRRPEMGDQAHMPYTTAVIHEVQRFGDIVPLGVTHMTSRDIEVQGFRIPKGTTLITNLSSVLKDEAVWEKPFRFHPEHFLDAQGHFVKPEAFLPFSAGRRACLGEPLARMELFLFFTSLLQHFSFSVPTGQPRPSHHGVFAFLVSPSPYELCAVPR
Chain of Angiotensin-converting enzyme (P12821 whole entry): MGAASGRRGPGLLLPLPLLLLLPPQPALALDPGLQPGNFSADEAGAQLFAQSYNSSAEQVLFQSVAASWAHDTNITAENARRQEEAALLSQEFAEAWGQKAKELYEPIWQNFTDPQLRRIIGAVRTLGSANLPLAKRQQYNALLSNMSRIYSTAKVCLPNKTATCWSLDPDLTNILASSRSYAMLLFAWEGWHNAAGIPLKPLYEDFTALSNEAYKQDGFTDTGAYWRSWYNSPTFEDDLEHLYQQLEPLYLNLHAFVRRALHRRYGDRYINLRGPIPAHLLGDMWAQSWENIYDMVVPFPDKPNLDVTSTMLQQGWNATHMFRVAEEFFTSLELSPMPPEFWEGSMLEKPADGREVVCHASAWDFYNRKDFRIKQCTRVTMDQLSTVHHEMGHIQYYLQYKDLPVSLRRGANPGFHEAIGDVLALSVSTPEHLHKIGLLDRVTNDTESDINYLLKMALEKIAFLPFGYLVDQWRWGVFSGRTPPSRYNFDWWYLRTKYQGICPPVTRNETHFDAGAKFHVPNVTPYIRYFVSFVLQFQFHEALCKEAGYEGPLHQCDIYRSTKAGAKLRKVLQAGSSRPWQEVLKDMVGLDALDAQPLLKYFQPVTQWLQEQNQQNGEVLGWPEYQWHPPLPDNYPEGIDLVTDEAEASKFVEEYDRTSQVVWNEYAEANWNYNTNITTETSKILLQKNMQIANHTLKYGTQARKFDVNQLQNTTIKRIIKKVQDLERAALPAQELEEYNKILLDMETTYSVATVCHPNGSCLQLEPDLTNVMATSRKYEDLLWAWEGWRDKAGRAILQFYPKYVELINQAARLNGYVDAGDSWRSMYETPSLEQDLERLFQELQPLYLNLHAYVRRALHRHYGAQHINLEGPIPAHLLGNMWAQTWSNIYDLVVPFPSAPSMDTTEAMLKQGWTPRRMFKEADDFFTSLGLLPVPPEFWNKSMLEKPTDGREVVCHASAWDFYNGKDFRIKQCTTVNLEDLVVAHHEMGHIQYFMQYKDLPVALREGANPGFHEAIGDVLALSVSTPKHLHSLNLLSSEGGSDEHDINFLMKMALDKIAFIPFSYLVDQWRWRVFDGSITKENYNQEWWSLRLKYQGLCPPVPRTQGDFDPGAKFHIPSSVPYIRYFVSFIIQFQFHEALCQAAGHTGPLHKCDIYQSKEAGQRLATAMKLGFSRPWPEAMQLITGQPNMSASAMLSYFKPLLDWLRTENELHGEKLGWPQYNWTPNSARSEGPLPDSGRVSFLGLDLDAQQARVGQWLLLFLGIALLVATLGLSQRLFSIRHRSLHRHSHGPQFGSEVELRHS
Chain of Cytochrome P450 2C19 (P33261 whole entry): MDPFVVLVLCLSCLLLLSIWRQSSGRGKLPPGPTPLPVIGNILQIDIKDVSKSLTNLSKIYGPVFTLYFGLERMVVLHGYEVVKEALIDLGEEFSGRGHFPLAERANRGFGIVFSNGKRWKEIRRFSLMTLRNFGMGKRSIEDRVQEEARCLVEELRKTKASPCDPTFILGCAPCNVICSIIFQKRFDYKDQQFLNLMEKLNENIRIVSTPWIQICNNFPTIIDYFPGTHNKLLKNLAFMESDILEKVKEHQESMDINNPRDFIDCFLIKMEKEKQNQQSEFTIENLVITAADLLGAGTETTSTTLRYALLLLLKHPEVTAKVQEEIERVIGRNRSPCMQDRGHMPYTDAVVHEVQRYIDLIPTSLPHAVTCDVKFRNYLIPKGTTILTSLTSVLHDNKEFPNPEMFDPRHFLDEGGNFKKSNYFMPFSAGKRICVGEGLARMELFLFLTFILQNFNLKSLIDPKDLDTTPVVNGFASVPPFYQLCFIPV

IC50 [1]: 4.6 nM
IC50 [2]: 2.01 nM
IC50 [3]: 2.87 nM
Activity [5]: inactive
Activity [6]: Dose-dependent effect
inhibition [7]: 109%
inhibition (INH) (Cytochrome P450 2C19): Not Active
Vd [8]: 5.3 L/kg
clearance [9]: 5.5 mL/min/kg
half-life [10]: 4.1 h
half-life [11]: > 12 h
half-life [12]: > 12 h
bioavailability [13]: 21%
bioavailability [14]: 17%
IC50 [15]: 193 nM
inhibition (INH) (Cytochrome P450 2D6): Not Active
IC50 [17]: 1 nM
IC50 [18]: 1 nM
IC50 [19]: 1 nM
IC50 [20]: 1 nM
IC50 [21]: 1 nM
IC50 [22]: 1 nM
IC50 [23]: 1 nM
IC50 [24]: 1 nM
IC50 [25]: 1 nM
IC50 [26]: 1 nM
IC50 [27]: 1 nM
Compound: CN1CCN(c2cccc3nc(CN(C)[C@H]4CCCc5cccnc54)c(CO)n23)CC1
IC50 (HEK293): > 1000 nM
inhibition [4]: inactive
inhibition (Cavia porcellus): 26%
inhibition (INH) [16]: Not Active
